Assay results published in PMC7686626 (The Journal of International Medical Research, 2020).

Columns and labels:
[1] = Pharmacokinetics study in rats after oral administration of HQCF extract; format: in vivo, rat; conditions: for AUC(0-inf) / AUC(0-t) / Cmax / Tmax / half-life: male, Sprague-Dawley, rat, plasma, po, 1526.5 mg/kg; for shape of the plasma concentration–time curve: rats, after HQCF extract administration
Outline: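 Male Sprague–Dawley rats (200 ± 20 g), acclimatised 7 days, fasted 12 h; n = 6 given extract water solution (0.2 g·mL−1) by gavage. Blood (~250 µL) from ophthalmic vein at 0–24 h; plasma spun at 16,060 × g, 10 min, 4°C. Plasma protein-precipitated with taxol internal standard; C18 gradient HPLC–ESI-MS/MS in SRM mode. Non-compartmental analysis; mean ± SD.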

[2] = Stability of QC samples of the analytes in rat plasma; format: in vitro ADME; conditions: storage conditions of Table 5
Outline: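 Rat plasma QC samples at low, middle and high levels (n = 6 each) were held 4 h at room temperature, 24 h at 4°C, three freeze/thaw cycles (−80°C to room temperature) or 45 days at −80°C. Samples were protein-precipitated with taxol internal standard and run by HPLC–MS/MS SRM. A deviation within ±15% was taken as stable.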

[3] = Short-term stability of stock solutions at room temperature; format: physicochemical; conditions: stock solution in methanol, room temperature for 6 hours
Outline: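 Stock solutions (2.0 mg·mL−1 in methanol) of each analyte and the taxol internal standard were held 6 hours at room temperature and then assayed by the validated HPLC–MS/MS method. A deviation within ±15% was taken as stable.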

SMILES | AUC(0-inf) [1] [µg·h/mL] | AUC(0-t) [1] [µg·h/mL] | Cmax [1] [µg/mL] | Tmax [1] [h] | half-life [1] [h] | shape of the plasma concentration–time curve [1] | Degradation in rat plasma under different experimental conditions [2] | Stock solution stability, accuracy [3] [%]
C[C@@]12C[C@@]3(O)O[C@@H](O1)[C@]1(COC(=O)c4ccccc4)[C@H]3C[C@@]12O[C@@H]1O[C@H](CO)[C@@H](O)[C@H](O)[C@H]1O [PA, paeoniflorin] | 0.762 ± 0.281 | 0.41 ± 0.0923 | 0.117 ± 0.0315 | 1.2 ± 0.6 | 6.94 ± 2.8 | double-peak absorption phases | no significant degradation | 105.4
COc1ccc(-c2coc3cc(O)ccc3c2=O)cc1O [CA, calycosin] | 1.83 ± 0.416 | 1.68 ± 0.342 | 0.247 ± 0.0323 | 1.5 ± 0.4 | 6.28 ± 2.5 | double-peak absorption phases | no significant degradation | 90.2
CC(=O)O[C@H]1C(=O)[C@@]2(C)[C@H]([C@H](OC(=O)c3ccccc3)[C@]3(O)C[C@H](OC(=O)[C@H](O)[C@@H](NC(=O)c4ccccc4)c4ccccc4)C(C)=C1C3(C)C)[C@]1(OC(C)=O)CO[C@@H]1C[C@@H]2O [IS, Taxol, reference compound] | – | – | – | – | – | – | – | 102.4
